Results as given in ChEMBL document CHEMBL4680373, “Evaluation of 5-(Trifluoromethyl)-1,2,4-oxadiazole-Based Class IIa HDAC Inhibitors for Huntington's Disease” (ACS Med Chem Lett, 2021).

Tests used:
[1] = Inhibition of Class 2A HDAC in human HEK293 cells using Boc-Lys(TFA) as substrate by fluorogenic assay; assay type: cell-based
Histone deacetylase 1 = Histone deacetylase 1 (Homo sapiens, UniProt Q13547); experiment: Inhibition of HDAC1 (unknown origin) using Ac-Arg-Gly-Lys(Ac) as substrate by fluorogenic assay
Cytochrome P450 1A2 = Cytochrome P450 1A2 (Homo sapiens, UniProt P05177); experiment: Inhibition of CYP1A2 in human liver microsomes using phenacetin as substrate incubated for 30 mins by LC-MS/MS analysis; assay type: ADME
[2] = Toxicity in CBAxC57BL/6J mouse assessed as effect on locomotor activity at 10 to 100 mg/kg, po bid for 14.5 days; assay type: organism-based; details: in vivo, 348 h, dose 10-100 mg/kg, time 14.5 day
Method in brief: (§1)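 R6/2 HD mice and wild-type littermates, male and female, were dosed orally b.i.d. at 10, 30 or 100 mg/kg or with vehicle for 14.5 days. Vehicle was 10% (w/v) hydroxypropyl-β-cyclodextrin in 50 mM citrate buffer. Body weight, body temperature, passive observations and active manipulation scores were recorded. Blood and brain were collected 2 h after the final dose.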

[3] = In vivo inhibition of Class 1 HDAC in CBAxC57BL/6J mouse brain assessed as increase in H4K12 acetylation at 30 to 100 mg/kg, po bid for 14.5 days by dot blot technique; assay type: organism-based; details: 348 h, dose 30-100 mg/kg, time 14.5 day
Method in brief: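 R6/2 and wild-type littermate mice of both sexes were dosed orally b.i.d. for 14.5 days with 10, 30 or 100 mg/kg or vehicle (10% w/v hydroxypropyl-β-cyclodextrin in 50 mM citrate buffer). Half-brains were collected 2 h after the last dose. Dot blots measured global and H4K12 acetylation; Western blots measured H3, H4 and tubulin acetylation. Genotypes were pooled.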

Histone deacetylase 2 = Histone deacetylase 2 (Homo sapiens, UniProt Q92769); experiment: Inhibition of HDAC2 (unknown origin) using Ac-Arg-Gly-Lys(Ac) as substrate by fluorogenic assay
[4] = Metabolic stability of the compound in C57BL/6 mouse plasma at 5 uM measured for 60 mins by LC-MS/MS analysis; assay type: ADME, cell-free; details: 1 h
[5] = Volume of distribution in C57BL/6J mouse at 3.3 mg/kg, iv by LC-MS/MS analysis; assay type: ADME, organism-based; details: in vivo
Method in brief: (§2)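 Fed male C57Bl/6 mice dosed once intravenously at 3.3 mg/kg and by oral gavage at 11.5 mg/kg. Compound levels were quantified to derive PK parameters.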

[6] = target: Muscarinic acetylcholine receptor M3 (Homo sapiens, UniProt P20309); experiment: Displacement of [3H]4-DAMP from human recombinant M3 receptor incubated for 1 hr by radiometric scintillation counting analysis
[7] = In vivo inhibition of Class 2B HDAC in C57BL/6J mouse brain assessed as increase in tubulin acetylation administered orally via gavage measured after 2 hrs by western blot analysis; assay type: organism-based; details: po, dose 10-100 mg/kg
Method in brief: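 Brain samples were taken 2 h after single oral gavage doses (10, 30, 100 mg/kg). Western blots probed H3, H4 and tubulin acetylation, each normalized to its own total-protein band. Comparison was against samples taken 5 min after a 10 mg/kg dose.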

[8] = target: Muscarinic acetylcholine receptor M5 (Homo sapiens) (UniProt P08912); experiment: Displacement of [3H]4-DAMP from human recombinant M5 receptor at 10 uM incubated for 1 hr by radiometric scintillation counting analysis
Method in brief: (§3)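 Broad selectivity panel of binding, cellular, functional and enzymatic assays run by a contract lab. Each test was done at a single 10 μM concentration and reported as percent inhibition.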

[9] = Oral bioavailability in C57BL/6J mouse at 11.5 mg/kg administered via gavage by LC-MS/MS analysis; assay type: ADME, organism-based; details: in vivo; method in brief: as §2
[10] = Toxicity in CBAxC57BL/6J mouse assessed as effect on shallow respiration at 10 to 100 mg/kg, po bid for 14.5 days; assay type: organism-based; details: in vivo, 348 h, dose 10-100 mg/kg, time 14.5 day; method in brief: as §1
Cytochrome P450 2C8 = Cytochrome P450 2C8 (Homo sapiens, UniProt P10632); experiment: Inhibition of CYP2C8 in human liver microsomes using amodiaquine as substrate incubated for 15 mins by LC-MS/MS analysis; assay type: ADME
[11] = target: Muscarinic acetylcholine receptor M4 (Homo sapiens) (UniProt P08173); experiment: Displacement of [3H]4-DAMP from human recombinant M4 receptor at 10 uM incubated for 1 hr by radiometric scintillation counting analysis; method in brief: as §3
Histone deacetylase 9 = Histone deacetylase 9 (Homo sapiens, UniProt Q9UKV0); experiment: Inhibition of HDAC9 (unknown origin) using Boc Lys(TFA) as substrate by fluorogenic assay
Method in brief: (§4)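 Biochemical HDAC isoform assay with the artificial fluorogenic substrate Boc-Lys-(TFA)-AMC, which is specific to class IIa enzymes and HDAC8. IC50 taken as the geometric mean of three experiments.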

Histone deacetylase 4 [12] = target: T1, Histone deacetylase 4 (Homo sapiens, UniProt P56524); experiment: Inhibition of human recombinant HDAC4 at 10 uM incubated for 30 mins by fluorometry; method in brief: as §3
[13] = Toxicity in CBAxC57BL/6J mouse assessed as effect on seizure at 10 to 100 mg/kg, po bid for 14.5 days; assay type: organism-based; details: in vivo, 348 h, dose 10-100 mg/kg, time 14.5 day; method in brief: as §1
[14] = target: Muscarinic acetylcholine receptor M4 (Homo sapiens, UniProt P08173); experiment: Displacement of [3H]4-DAMP from human recombinant M4 receptor incubated for 1 hr by radiometric scintillation counting analysis
[15] = target: Cav1.2 (voltage-dependent L-type calcium channel subunit alpha-1C) (Rattus norvegicus, UniProt P22002); experiment: Displacement of [3H]Diltiazem from Cav1.2 in rat brain at 10 uM incubated for 120 mins by radiometric scintillation counting analysis; assay type: tissue-based; details: probe [3H]Diltiazem; method in brief: as §3
[16] = Toxicity in CBAxC57BL/6J mouse assessed as effect on loss of paw pull at 10 to 100 mg/kg, po bid for 14.5 days; assay type: organism-based; details: in vivo, 348 h, dose 10-100 mg/kg, time 14.5 day; method in brief: as §1
Histone deacetylase 4 [17] = target: T1, Histone deacetylase 4; experiment: Inhibition of HDAC4 (unknown origin) using Boc Lys(TFA) as substrate by fluorogenic assay; method in brief: as §4
Cytochrome P450 2C19 = Cytochrome P450 2C19 (Homo sapiens, UniProt P33261); experiment: Inhibition of CYP2C19 in human liver microsomes using (S)-(+)-mephenytoin as substrate incubated for 30 mins by LC-MS/MS analysis; assay type: ADME
[18] = Unbound fraction in mouse blood by equilibrium dialysis method; assay type: ADME, tissue-based
Method in brief: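 Compound added to mouse blood; unbound fraction determined by equilibrium dialysis.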

[19] = Toxicity in CBAxC57BL/6J mouse assessed as effect on provoked biting at 10 to 100 mg/kg, po bid for 14.5 days; assay type: organism-based; details: in vivo, 348 h, dose 10-100 mg/kg, time 14.5 day; method in brief: as §1
[20] = Inhibition of Class 1/2b HDAC in human Jurkat E6.1 cells using Boc-Lys-(Ac)-AMC as substrate by fluorogenic assay; assay type: cell-based
Method in brief: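 Whole-cell assay in Jurkat E6.1 cells with artificial fluorogenic substrates: Boc-Lys-(TFA)-AMC for class IIa/HDAC8 activity, which in this line is mostly HDAC4, and Boc-Lys-(Ac)-AMC for class I/IIb activity. IC50 given as the geometric mean of three experiments.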

[21] = Stability of the compound in simulated gastric fluid at 10 uM at pH 1.2 incubated for 4 hrs by LC-MS/MS analysis
[22] = Toxicity in CBAxC57BL/6J mouse assessed as effect on seizure by tail at 10 to 100 mg/kg, po bid for 14.5 days; assay type: organism-based; details: in vivo, 348 h, dose 10-100 mg/kg, time 14.5 day; method in brief: as §1

T1 sequence (P56524 whole entry): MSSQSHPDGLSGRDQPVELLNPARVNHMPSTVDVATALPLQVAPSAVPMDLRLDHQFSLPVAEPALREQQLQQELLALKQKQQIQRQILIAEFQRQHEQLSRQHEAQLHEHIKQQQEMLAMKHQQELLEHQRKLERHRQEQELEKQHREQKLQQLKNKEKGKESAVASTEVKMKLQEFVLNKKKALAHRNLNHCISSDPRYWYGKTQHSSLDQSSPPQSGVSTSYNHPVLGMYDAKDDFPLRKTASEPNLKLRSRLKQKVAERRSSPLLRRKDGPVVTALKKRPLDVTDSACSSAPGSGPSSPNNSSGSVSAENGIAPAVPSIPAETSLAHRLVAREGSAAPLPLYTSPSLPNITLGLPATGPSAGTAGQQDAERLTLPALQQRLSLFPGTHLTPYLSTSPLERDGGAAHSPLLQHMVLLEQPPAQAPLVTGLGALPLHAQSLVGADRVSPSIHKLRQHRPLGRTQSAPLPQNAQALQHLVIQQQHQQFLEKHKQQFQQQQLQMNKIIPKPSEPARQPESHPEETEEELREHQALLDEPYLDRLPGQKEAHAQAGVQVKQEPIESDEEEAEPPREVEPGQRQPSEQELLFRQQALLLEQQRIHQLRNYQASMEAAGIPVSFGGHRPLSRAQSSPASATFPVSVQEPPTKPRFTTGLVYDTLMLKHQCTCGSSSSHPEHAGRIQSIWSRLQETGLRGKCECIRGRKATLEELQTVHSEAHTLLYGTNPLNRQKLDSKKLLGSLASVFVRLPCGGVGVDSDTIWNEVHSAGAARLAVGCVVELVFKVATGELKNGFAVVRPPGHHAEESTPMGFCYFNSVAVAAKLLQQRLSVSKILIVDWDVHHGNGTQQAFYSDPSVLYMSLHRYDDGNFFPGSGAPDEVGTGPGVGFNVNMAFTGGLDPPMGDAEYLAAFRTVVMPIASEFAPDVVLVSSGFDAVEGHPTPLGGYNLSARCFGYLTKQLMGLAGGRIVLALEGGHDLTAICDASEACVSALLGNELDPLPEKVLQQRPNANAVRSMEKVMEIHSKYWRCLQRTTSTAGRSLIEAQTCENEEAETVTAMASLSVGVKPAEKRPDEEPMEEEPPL
Chain of Histone deacetylase 9 (Q9UKV0 whole entry, canonical isoform): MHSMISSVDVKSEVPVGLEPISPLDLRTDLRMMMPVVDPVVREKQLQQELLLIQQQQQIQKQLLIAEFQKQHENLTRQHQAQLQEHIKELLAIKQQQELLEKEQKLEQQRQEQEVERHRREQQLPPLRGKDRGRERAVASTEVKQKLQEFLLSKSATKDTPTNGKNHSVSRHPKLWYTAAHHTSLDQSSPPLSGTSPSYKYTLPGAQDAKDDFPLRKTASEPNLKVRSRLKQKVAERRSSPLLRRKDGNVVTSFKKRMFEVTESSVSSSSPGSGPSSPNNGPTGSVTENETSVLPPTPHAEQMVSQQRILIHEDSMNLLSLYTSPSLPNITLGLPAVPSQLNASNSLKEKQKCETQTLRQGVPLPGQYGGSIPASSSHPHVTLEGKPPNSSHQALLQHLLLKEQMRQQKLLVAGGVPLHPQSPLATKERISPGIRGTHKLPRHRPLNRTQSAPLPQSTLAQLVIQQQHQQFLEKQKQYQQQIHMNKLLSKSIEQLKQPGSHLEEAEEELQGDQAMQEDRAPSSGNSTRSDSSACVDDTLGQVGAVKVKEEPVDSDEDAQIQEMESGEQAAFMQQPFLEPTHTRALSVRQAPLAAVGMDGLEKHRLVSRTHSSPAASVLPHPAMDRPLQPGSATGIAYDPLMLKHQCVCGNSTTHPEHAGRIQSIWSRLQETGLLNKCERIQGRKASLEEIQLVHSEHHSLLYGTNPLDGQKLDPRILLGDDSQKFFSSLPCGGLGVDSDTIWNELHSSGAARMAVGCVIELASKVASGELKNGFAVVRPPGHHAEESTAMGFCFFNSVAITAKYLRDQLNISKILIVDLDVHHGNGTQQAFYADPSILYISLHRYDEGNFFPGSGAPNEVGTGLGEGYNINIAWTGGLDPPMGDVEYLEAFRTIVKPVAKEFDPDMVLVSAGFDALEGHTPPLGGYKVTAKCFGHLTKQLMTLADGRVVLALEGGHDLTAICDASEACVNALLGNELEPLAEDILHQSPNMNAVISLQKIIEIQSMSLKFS
Chain of Muscarinic acetylcholine receptor M5 (Homo sapiens) (P08912 whole entry): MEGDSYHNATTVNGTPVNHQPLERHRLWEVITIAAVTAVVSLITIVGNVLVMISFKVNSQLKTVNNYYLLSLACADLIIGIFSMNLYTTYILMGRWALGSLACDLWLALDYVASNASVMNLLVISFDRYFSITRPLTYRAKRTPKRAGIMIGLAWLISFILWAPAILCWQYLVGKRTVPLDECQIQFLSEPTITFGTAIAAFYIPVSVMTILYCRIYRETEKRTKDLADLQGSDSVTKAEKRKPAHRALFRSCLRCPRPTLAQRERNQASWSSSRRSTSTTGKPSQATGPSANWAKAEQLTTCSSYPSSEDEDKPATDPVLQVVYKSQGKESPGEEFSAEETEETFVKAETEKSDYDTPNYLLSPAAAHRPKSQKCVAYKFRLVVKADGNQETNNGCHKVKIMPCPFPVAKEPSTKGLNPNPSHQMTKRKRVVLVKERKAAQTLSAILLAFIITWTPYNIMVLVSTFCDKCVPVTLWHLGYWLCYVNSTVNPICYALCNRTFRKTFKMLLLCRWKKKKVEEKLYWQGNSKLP
Chain of Histone deacetylase 1 (Q13547 whole entry): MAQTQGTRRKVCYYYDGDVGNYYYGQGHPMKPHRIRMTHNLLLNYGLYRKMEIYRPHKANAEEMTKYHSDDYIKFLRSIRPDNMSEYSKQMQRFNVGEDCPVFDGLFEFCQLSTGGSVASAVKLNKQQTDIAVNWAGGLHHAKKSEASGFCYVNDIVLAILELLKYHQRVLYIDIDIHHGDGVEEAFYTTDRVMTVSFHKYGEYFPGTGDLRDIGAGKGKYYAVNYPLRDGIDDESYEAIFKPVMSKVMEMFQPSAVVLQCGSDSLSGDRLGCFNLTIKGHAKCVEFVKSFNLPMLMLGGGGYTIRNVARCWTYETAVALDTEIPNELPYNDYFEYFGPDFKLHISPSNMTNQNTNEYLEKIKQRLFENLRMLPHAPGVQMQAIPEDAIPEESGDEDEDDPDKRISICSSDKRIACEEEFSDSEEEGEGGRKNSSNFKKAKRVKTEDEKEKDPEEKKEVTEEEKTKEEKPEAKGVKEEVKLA
Chain of Cytochrome P450 2C8 (P10632 whole entry): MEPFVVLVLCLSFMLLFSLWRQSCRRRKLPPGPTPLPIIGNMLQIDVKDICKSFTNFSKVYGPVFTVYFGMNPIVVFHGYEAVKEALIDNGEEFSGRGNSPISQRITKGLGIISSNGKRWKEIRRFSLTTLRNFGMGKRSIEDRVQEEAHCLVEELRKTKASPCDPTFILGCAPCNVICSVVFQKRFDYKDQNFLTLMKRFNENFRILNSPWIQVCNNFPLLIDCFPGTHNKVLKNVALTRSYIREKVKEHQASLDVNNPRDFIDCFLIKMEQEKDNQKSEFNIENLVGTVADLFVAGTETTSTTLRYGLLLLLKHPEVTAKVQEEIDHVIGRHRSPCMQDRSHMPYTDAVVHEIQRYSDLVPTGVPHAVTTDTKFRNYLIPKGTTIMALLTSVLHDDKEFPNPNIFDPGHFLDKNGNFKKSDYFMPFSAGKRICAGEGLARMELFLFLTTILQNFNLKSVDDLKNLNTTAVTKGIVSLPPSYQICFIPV
Chain of Cytochrome P450 1A2 (P05177 whole entry): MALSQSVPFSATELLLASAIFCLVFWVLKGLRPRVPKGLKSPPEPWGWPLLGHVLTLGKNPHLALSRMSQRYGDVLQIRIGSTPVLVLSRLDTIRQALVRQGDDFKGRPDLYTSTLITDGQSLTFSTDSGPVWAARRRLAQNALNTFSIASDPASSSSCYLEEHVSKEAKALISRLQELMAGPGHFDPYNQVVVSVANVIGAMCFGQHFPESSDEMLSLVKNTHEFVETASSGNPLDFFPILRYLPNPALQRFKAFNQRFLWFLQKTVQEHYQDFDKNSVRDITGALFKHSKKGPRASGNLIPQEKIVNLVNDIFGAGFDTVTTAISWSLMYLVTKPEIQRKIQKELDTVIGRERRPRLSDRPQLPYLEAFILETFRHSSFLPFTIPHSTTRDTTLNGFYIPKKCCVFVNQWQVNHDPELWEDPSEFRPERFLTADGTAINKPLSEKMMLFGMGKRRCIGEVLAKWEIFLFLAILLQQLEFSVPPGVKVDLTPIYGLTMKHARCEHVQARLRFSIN
Chain of Muscarinic acetylcholine receptor M3 (P20309 whole entry): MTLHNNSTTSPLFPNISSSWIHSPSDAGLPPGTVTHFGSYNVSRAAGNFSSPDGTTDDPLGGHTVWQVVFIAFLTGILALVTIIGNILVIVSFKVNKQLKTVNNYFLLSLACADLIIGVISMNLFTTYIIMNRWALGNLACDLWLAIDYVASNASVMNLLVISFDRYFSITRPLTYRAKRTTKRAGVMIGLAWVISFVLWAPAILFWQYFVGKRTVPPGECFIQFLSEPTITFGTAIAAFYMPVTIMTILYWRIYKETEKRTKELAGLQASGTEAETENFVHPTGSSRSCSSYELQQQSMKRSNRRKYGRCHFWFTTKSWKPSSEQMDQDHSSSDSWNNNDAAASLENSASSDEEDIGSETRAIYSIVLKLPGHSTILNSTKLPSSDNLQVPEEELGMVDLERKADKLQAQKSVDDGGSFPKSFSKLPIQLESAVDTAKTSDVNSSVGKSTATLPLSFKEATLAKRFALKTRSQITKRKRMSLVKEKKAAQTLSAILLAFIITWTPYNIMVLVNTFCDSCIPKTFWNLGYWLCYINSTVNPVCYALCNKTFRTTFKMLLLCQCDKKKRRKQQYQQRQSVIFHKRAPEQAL

IC50 [1]: 10 nM | IC50 (Histone deacetylase 1): 17 µM | IC50 (Cytochrome P450 1A2): > 50 µM | IC50 (Histone deacetylase 2): 27 µM | Stabilty [4]: Stable | Vd [5]: 3.8 L/kg | Kd [6]: > 5 µM | inhibition [8]: > 80% | bioavailability [9]: 100% | IC50 (Cytochrome P450 2C8): > 50 µM | inhibition [11]: > 80% | IC50 (Histone deacetylase 9): 30 nM | inhibition (Histone deacetylase 4 [12]): > 80% | Kd [14]: > 5 µM | IC50 (Histone deacetylase 4 [17]): 10 nM | IC50 (Cytochrome P450 2C19): > 50 µM | fraction unbound [18]: 0.73 | IC50 [20]: 5 µM
Structure (SMILES): C[C@H](CN1CCC[C@@H]1C)NC(=O)c1ccc(-c2noc(C(F)(F)F)n2)cc1
Activity [2]: Non-Toxic | Activity [3]: Toxic | Activity [7]: Toxic | Activity [10]: Non-Toxic | Activity [13]: Non-Toxic | inhibition at 2 h, 10 µM [15]: > 50% | Activity [16]: Non-Toxic | Activity [19]: Non-Toxic | Stability [21]: Stable | Activity [22]: Non-Toxic
